How the values were obtained:
Conditions in all cases: stereoisomer not certain
UniProt Q8VF24 = target: T1, UniProt Q8VF24
T1 sequence (whole entry): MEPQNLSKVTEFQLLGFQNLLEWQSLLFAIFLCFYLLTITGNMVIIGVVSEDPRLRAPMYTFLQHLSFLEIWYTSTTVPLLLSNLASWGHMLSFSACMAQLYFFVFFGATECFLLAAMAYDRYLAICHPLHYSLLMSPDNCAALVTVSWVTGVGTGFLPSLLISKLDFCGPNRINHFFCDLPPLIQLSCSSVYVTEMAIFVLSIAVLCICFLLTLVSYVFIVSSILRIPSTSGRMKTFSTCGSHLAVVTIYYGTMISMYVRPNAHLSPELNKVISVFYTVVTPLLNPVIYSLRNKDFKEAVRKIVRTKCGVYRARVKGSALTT
Method in brief: (§1)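 Transient luciferase assays in mammalian cell lines were common, though methods varied by source. The values come from published papers and their supplementary material, with extra details from the original authors when needed. Responsive refers to a measured signal the original authors judged statistically different from baseline, and non-responsive (inactive) to the remainder.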

UniProt Q8VF43 = target: T2, UniProt Q8VF43
T2 sequence (whole entry): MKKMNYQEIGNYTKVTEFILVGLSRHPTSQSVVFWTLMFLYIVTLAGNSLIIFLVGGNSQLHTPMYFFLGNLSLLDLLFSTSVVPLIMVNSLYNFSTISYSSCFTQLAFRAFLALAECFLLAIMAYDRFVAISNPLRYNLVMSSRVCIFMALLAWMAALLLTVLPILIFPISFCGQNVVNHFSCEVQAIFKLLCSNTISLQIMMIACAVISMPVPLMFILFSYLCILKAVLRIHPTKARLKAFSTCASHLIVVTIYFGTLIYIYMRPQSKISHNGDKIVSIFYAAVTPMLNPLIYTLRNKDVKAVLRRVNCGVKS
Method in brief: as §1

UniProt Q8VF44 = target: T3, UniProt Q8VF44
T3 sequence (whole entry): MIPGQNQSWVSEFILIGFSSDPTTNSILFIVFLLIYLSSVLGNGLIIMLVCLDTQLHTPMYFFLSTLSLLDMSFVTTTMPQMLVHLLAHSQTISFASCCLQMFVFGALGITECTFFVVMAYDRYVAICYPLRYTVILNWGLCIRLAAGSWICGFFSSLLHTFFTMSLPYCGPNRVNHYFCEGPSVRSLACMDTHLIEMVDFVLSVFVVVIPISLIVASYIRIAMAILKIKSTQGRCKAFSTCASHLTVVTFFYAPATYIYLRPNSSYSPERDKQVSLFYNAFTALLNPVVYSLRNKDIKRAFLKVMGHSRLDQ
Method in brief: as §1

UniProt Q8VF52 = target: T4, UniProt Q8VF52
T4 sequence (whole entry): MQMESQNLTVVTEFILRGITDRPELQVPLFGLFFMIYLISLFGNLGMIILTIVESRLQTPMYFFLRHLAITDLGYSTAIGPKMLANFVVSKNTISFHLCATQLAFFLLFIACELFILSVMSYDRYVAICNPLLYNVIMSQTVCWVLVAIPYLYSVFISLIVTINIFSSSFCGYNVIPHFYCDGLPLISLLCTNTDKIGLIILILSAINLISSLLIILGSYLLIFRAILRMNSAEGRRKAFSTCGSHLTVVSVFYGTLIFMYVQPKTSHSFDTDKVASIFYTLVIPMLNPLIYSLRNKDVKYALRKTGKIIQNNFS
Method in brief: as §1

UniProt Q8VFG6 = target: T5, UniProt Q8VFG6
T5 sequence (whole entry): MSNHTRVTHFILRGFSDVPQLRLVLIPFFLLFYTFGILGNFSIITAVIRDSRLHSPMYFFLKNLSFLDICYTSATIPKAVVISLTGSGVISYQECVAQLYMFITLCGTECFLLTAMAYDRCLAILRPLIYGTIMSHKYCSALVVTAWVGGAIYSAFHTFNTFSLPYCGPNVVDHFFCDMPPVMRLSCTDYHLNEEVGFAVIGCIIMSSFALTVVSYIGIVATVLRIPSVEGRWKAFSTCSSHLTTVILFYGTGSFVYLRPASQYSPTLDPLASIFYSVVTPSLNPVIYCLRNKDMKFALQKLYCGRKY
Method in brief: as §1

UniProt Q8VFM8 = target: T6, UniProt Q8VFM8
T6 sequence (whole entry): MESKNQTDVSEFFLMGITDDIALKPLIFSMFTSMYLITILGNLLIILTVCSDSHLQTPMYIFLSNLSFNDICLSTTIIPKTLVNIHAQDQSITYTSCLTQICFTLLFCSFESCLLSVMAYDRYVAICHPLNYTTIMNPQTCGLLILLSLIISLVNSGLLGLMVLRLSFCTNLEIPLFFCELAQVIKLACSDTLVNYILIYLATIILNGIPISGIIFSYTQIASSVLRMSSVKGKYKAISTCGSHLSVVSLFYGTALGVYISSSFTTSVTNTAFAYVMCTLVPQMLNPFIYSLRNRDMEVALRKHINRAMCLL
Method in brief: as §1

UniProt Q8VF06 = target: UniProt Q8VF06
Method in brief: as §1

UniProt Q8VF73 = target: UniProt Q8VF73
Method in brief: as §1

UniProt Q8VFB8 = target: UniProt Q8VFB8
Method in brief: as §1
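Note: active if original authors judged signal statistically different from baseline.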

UniProt Q8VF06, sequence (Q8VF06 as listed by the source): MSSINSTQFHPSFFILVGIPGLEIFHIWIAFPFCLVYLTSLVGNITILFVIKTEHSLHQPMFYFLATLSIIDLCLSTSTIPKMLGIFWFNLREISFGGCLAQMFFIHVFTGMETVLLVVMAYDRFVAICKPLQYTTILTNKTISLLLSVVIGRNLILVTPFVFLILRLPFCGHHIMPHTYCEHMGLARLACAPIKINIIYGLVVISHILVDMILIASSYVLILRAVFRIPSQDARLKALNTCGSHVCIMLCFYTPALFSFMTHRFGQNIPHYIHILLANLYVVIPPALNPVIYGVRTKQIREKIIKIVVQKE
UniProt Q8VF73, sequence (Q8VF73 as listed by the source): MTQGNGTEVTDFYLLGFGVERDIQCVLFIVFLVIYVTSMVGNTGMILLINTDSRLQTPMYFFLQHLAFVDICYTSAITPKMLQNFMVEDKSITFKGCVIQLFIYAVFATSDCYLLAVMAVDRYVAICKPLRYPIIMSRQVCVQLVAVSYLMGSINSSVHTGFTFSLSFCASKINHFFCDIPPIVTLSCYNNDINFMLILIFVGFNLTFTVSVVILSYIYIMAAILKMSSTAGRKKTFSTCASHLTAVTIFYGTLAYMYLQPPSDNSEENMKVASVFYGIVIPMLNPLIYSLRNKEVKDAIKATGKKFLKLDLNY
UniProt Q8VFB8, sequence (Q8VFB8 as listed by the source): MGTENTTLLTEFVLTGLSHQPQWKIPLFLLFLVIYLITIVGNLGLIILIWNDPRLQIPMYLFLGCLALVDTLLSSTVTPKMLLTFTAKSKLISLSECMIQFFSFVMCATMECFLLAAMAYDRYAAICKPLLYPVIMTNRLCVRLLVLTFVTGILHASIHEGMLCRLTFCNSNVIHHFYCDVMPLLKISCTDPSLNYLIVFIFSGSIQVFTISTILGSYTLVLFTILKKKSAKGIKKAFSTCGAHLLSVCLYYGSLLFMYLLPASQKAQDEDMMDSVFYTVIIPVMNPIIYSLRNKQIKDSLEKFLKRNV

Structure (SMILES)	odorant receptor agonist call (UniProt Q8VF24)	odorant receptor agonist call (UniProt Q8VF43)	odorant receptor agonist call (UniProt Q8VF44)	odorant receptor agonist call (UniProt Q8VF52)	odorant receptor agonist call (UniProt Q8VFG6)	odorant receptor agonist call (UniProt Q8VFM8)	odorant receptor agonist call (UniProt Q8VF06)	odorant receptor agonist call (UniProt Q8VF73)	odorant receptor agonist call (UniProt Q8VFB8)
CCC(=O)C(=O)CC	inactive	inactive	inactive	inactive	inactive	inactive	–	–	–
C=CCOC(=O)CCCCCC	inactive	inactive	inactive	inactive	inactive	inactive	–	–	–
CCCCCCCCCO	inactive	inactive	inactive	inactive	inactive	inactive	inactive	–	–
CCCCC=O	–	inactive	–	inactive	–	inactive	inactive	–	–
CCCCCCCC(=O)[O-].[H+]	inactive	–	inactive	inactive	inactive	–	active	–	–
CCCCCCO	inactive	inactive	inactive	inactive	inactive	inactive	inactive	–	–
CCCCCCC(C)=O	inactive	inactive	inactive	inactive	inactive	inactive	–	–	–
CCCCCC1=C(C)CCC1=O	inactive	inactive	inactive	active	inactive	inactive	–	–	–
CC(=O)OCC=C(C)C	inactive	inactive	inactive	inactive	inactive	inactive	–	–	–
O=C(c1ccccc1)c1ccccc1	inactive	inactive	active	inactive	inactive	inactive	–	–	–
CCCCCCCCCS	inactive	inactive	inactive	inactive	inactive	inactive	–	–	–
O=C1CCOc2ccccc21	inactive	inactive	inactive	active	active	inactive	–	active	active
CCCCCCCCO	inactive	inactive	inactive	inactive	inactive	inactive	inactive	–	–
CCCCOC(=O)CCC	–	–	–	–	–	–	inactive	–	–
O=C1Cc2ccccc2O1	inactive	inactive	active	inactive	inactive	inactive	–	–	–
CCCCCCCO	inactive	inactive	inactive	inactive	inactive	inactive	inactive	–	–
CCCCC(C)=O	inactive	inactive	inactive	inactive	inactive	inactive	–	–	–
CCCCCCCCS	inactive	inactive	inactive	inactive	inactive	inactive	–	–	–
O=C(O)CCCCCCCCCC(=O)O	–	–	–	–	–	–	inactive	–	–
c1ccccc1	inactive	inactive	inactive	inactive	inactive	inactive	–	–	–
CCOC(=O)C(C)C	inactive	inactive	inactive	inactive	inactive	inactive	–	–	–

Structure (SMILES)	odorant receptor agonist call (UniProt Q8VF24)	odorant receptor agonist call (UniProt Q8VF43)	odorant receptor agonist call (UniProt Q8VF44)	odorant receptor agonist call (UniProt Q8VF52)	odorant receptor agonist call (UniProt Q8VFG6)	odorant receptor agonist call (UniProt Q8VFM8)	odorant receptor agonist call (UniProt Q8VF06)	odorant receptor agonist call (UniProt Q8VF73)	odorant receptor agonist call (UniProt Q8VFB8)
CCCCCCCCCCCC(=O)O	–	–	–	–	–	–	inactive	–	–
CCC(=O)O	inactive	inactive	inactive	inactive	inactive	inactive	–	–	–
CCCCC(=O)O	inactive	inactive	inactive	inactive	inactive	inactive	inactive	–	–
CCCCCCCCCCC(=O)O	–	–	–	–	–	–	inactive	–	–
CC12CCC(CC1=O)C2(C)C (stereo unspecified)	active	inactive	inactive	active	inactive	inactive	–	–	–
O=C(O)CCCCCCCCCCCBr	–	–	–	–	–	–	active	–	–
CCCCCCOC(C)=O	inactive	inactive	inactive	inactive	inactive	inactive	–	–	–
CCCC(C)=O	inactive	–	inactive	inactive	inactive	–	inactive	–	–
O=C([O-])CCCCCCCC(=O)[O-].[H+].[H+]	–	inactive	–	inactive	–	inactive	inactive	–	–
CCCCCCCCCCCO	–	inactive	–	inactive	–	inactive	active	–	–
CCCCCCCCC(=O)O	inactive	inactive	inactive	inactive	inactive	inactive	active	–	–
O=C(O)CCCCCBr	–	inactive	–	inactive	–	inactive	inactive	–	–
CC(C)=CCCC(C)CCO (stereo unspecified)	inactive	inactive	inactive	inactive	inactive	inactive	–	–	–
CCCCCCC(C=O)=Cc1ccccc1	–	inactive	–	inactive	–	inactive	–	–	–
CCCCCCCCCC(=O)[O-].[H+]	inactive	inactive	inactive	inactive	inactive	inactive	–	–	–
C=C(C)C1CCC(C)C(=O)C1 (stereo unspecified)	inactive	inactive	inactive	active	inactive	inactive	–	–	–
COc1cnccn1	–	inactive	–	inactive	–	inactive	–	–	–
CCCCOC=O	inactive	inactive	inactive	inactive	inactive	inactive	–	–	–
C=C1C2CCC(C2)C1(C)C (stereo unspecified)	–	inactive	–	inactive	–	inactive	–	–	–
CCCC(=O)C(C)=O	inactive	inactive	inactive	inactive	inactive	inactive	–	–	–
CCCCCCCC(C)=O	inactive	inactive	inactive	inactive	inactive	inactive	–	–	–

Reference: the M2OR odorant receptor database
